# Screening results as filed in PubChem BioAssay.
# HSV replic up: HSV replication enhancement | 220,000 compounds, 0.005% hits | HSV replication augmentation in cells, fold increase | maximum fold increase; in the data active means maximum fold increase above about 1.5; tested in PC3 cells
# bCat nuc transl: alters nuclear translocation of beta-catenin in HeLa cells. immunofluorescence imaging. nuclear translocation activity, % at 5 µM. 190,000 compounds, 0.3% hits;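 active means nuclear translocation activity above 50% at 5 µM, with a well cell count of 50 or more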;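 further: per-cell ratio of nuclear to cytoplasmic median beta-catenin stain intensity; plate controls were DMSO negative control for no effect and GSK-3 inhibitor IX positive control for full effect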
#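 Read-out: Nuclear/cytoplasmic beta-catenin signal ratio, % activation | Assay system: Human HeLa cell line | Times: 24 h compound exposure at 37°C, 5% CO2 | Signal: Fluorescence imaging of beta-catenin antibody stain plus DAPI | Dosing: 5 µM primary, 0.02–20 µM confirmation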
# MT stabilizer: microtubule stabilization, imaging screen | HeLa tubulin immunostaining HCS, 24 h; share of cells brighter than vehicle mean+2SD | % tubulin-high responders, % at 10 µM | 200,000 compounds, 0.83% hits | AID 2205;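 active means plate Z-score above 3 for both tubulin-high and condensed-nucleus cell shares, with cell loss under 80%, at 10 µM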;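 further: anti alpha tubulin signal scored within the nucleus-defined area of each cell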
# L major viab: Leishmania major promastigote growth inhibition; Leishmania major promastigotes, resazurin fluorescence viability; inhibition, % at 10 µM; 200,000 compounds, 9% hits; in the data active means inhibition above about 50%;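 further: promastigotes grown with compound for 44 hours at 28 °C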
# Dynein cargo inh: blocks dynein driven cargo transport along microtubules | 3617.4 mouse cells, GR-EGFP nuclear translocation imaging; test concentration mostly 20 µM; stimulated with dexamethasone, 1 µM; active compounds read low | z-score, hits read low | 220,000 compounds, 0.47% hits | AID 1381;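 active means plate z-score of nuclear minus cytoplasmic receptor signal below a set negative limit, without overly bright fluorescence or cell loss, cut at about -3.5 in these data, passing the limit was not always enough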;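 further: z-score of nuclear minus cytoplasmic ring GR-EGFP intensity difference per well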
#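 Schedule: 48 h induction, then 1 h compound, then 30 min agonist, 37 °C. Buffer or medium: tetracycline-free induction medium containing charcoal-stripped FBS. Reagent: 1.0 µM final dexamethasone stimulus. Evaluation: nuclear versus cytoplasmic GR-EGFP signal, averaged per well. Signal: high-content fluorescence imaging after fixation.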
# * hit, by the source's call; i = inactive; x = no result given. Shown are actives, neighbours in structure and some others; about 8.9% of the full set was active somewhere.
SMILES,HSV replic up,bCat nuc transl,MT stabilizer,L major viab,Dynein cargo inh
COc1ccccc1N1CCN(C(=O)c2c(-c3ccccc3)noc2C)CC1,i,126*,28*,-2,-0.48
CCOC(=O)/C(=C/C=C1\Sc2cc(OCC)c(OCC)cc2N1CC)C(C)=O,x,x,54,68*,3.5
O=C(N/N=C/c1cccc(Oc2ccccc2)c1)c1cccc(Br)c1,i,0,2,95*,-0.22
COc1ccc(NC(=O)c2ccc3c(c2)OCO3)cc1[N+](=O)[O-],i,1,4,3,1.5
O=C(CSc1nnc(-c2c[nH]c3ccccc23)n1CC1CCCO1)Nc1ccc2c(c1)OCCO2 (centres undefined),i,x,3,11,-0.17
C=CCCC(=O)Nc1nc(C)c(-c2csc(Nc3ccc(Cl)cc3Cl)n2)s1,i,21,35,7,0.57
CN(Cc1ccccc1)c1nc(N)c([N+](=O)[O-])c(Nc2cccc(F)c2)n1,i,x,2,11,-0.84
COc1ccc(-c2c[n+]3c4n2CCCCC4=C(c2ccccc2)C3)cc1,i,0,3,100*,-0.22
Cc1cccc(OCc2n[nH]c(=S)n2C2CCCCC2)c1,i,2,32*,-1,0.36
CC1(C)CSC(=NCCc2ccccc2)N1C(=O)c1ccc(C#N)cc1,i,2,1,92*,0.94
O=C(Nc1ccc2ccccc2c1)NC1CCS(=O)(=O)C1 (centres undefined),i,0,2,-3,-0.14
CCOc1ccccc1NC(=O)c1cccc(NC(=O)CC(c2ccccc2)c2ccccc2)c1,i,x,2,22,-0.16
COCCn1c(SCC(=O)Nc2cc(C(C)(C)C)nn2-c2ccccc2)nc2ccccc2c1=O,i,0,2,54*,0.41
O=C(Nc1nc2cc3c(cc2s1)OCCO3)c1cccc(N2C(=O)CCC2=O)c1,i,-2,4,55*,-0.82
NS(=O)(=O)c1ccc(NCc2ccccc2OCc2ccccc2F)cc1,i,4,1,14,0.087
CC(=O)Oc1ccc(C2C3=C(CC(C)(C)CC3=O)Nc3cc4c(cc32)OCCO4)cc1 (centres undefined),i,0,4,4,0.51
Cc1ccc2c(c1)-c1c(ssc1=S)C(C)(C)N2C(=O)c1ccco1,i,-2,37*,33,0.65
CC(C)C(c1nnnn1Cc1cccs1)N1CCN(C2CCCC2)CC1 (centres undefined),i,1,4,-3,0.94
CCOC(=O)C1=C(C)OC(N)=C(C#N)C1c1cc2ccccc2nc1N1CCCCC1 (centres undefined),i,-9,6,86*,3.2
O=C(Nc1ccc2c(c1)CCC2)c1cccc(F)c1,i,x,6,83*,4.1
COc1ccccc1/C=C/C(=O)N1CCOCC1,i,x,2,-1,-0.48
O=C(N/N=C/c1ccccc1C(=O)O)c1ccccc1Br,i,-3,3,-1,1.3
CCOC(=O)c1ccc2c(c1)nc(SCc1cn3ccsc3n1)n2CC,i,-1,1,99*,-0.67
COc1ccc(C2CC(=O)N3C(=C2C#N)SCC3(O)c2ccccc2)cc1 (centres undefined),i,-6,3,49,-0.51
COc1ccc(-c2cc(C(F)(F)F)nc(SCCC(=O)N3CCN4CCCC4C3)n2)cc1 (centres undefined),i,-2,3,55*,0.5
SMILES,HSV replic up,bCat nuc transl,MT stabilizer,L major viab,Dynein cargo inh
Cc1nn(-c2ccccc2)c(N2CCCC2)c1/C=N/NC(=O)c1ccccc1O,i,2,2,6,0.62
CC(C)Oc1ccc(CSc2ncn[nH]2)cc1,i,-2,3,-11,-0.81
CCc1nc2c(sc3nc4c(cc32)COC(C)(C)C4)c(=O)n1Cc1ccccc1,i,-2,3,20,0.98
COc1ccc(-c2nn(-c3ccccc3)cc2/C=N/N=C(N)N)cc1OC,i,14,3,46,-0.47
Nc1c(S(=O)(=O)c2ccccc2)c2nc3ccccc3nc2n1Cc1ccco1,i,0,3,77*,-0.39
CCC(c1nnnn1CCc1ccccc1)N1CCN(c2ccc(OC)cc2)CC1 (centres undefined),i,-9,3,96*,0.099
Cc1ccc(Nc2nnc(C3C(=O)N(C)C4(C)CC3c3cc(Br)ccc3O4)s2)cc1 (centres undefined),i,-2,4,69*,0.65
Cc1cccc(NC(=O)c2ccc(CN3CCN(Cc4ccccc4)CC3)cc2)c1,i,1,3,100*,-0.45
Clc1ccc(OCCn2ccnc2)c2ccccc12,i,0,4,96*,0.13
CCOC(=O)c1ccc(NC(=O)C2CCCN(S(=O)(=O)c3ccc(F)cc3)C2)cc1 (centres undefined),i,x,2,59*,-0.84
CCN(CC(=O)Nc1ccccc1OC)CC(=O)Nc1ccccc1-c1ccccc1,i,-2,20*,20,0.62
CCOC(=O)C1=C(C)NC(C)=C(C(=O)OCC)C1C(=O)OCC(=O)N1CCc2ccccc21,i,-4,3,97*,-0.23
COc1ccccc1C(=O)N1CCN(CCc2ccccc2)CC1,i,2,3,-9,-1.1
CCOC(=O)Cn1nnnc1CN(Cc1cccs1)Cc1cc2cc(C)ccc2[nH]c1=O,i,3,2,2,-1.2
CCN1C(=O)N[C@@H](c2ccccc2)[C@H](C(=O)OC)[C@H]1C,i,x,x,x,x
N#C/C(=C\c1cc2ccccc2nc1N1CCCCC1)C(N)=O,i,0,2,76*,0.69
Cc1cc(=O)oc2cc(NC(=O)C3CCCC3)ccc12,i,-2,6,101*,0.012
Fc1ccccc1COc1ccc(Br)cc1CNCc1cccnc1,i,0,3,37,1.5
CC(=O)c1cc(-c2ccccc2)n(CCC(=O)NC2CCCCC2)c1C,i,-2,2,83*,0.66
N#C/C(=C\C1CC=CCC1)c1nc2ccccc2[nH]1 (centres undefined),i,0,2,95*,-0.16
Cc1cccc(NC(=O)CN(C)S(=O)(=O)c2ccc(Br)cc2)n1,i,x,2,0,-1.5
CCN(CC)C(=O)C1CCN(CC2CC=CCC2)CC1 (centres undefined),i,0,1,84*,0.12
CC1=C(C(=O)Nc2ccc(F)cc2)C(c2ccncc2)C2=C(CCCC2=O)N1 (centres undefined),i,2,2,1,0.00082
COc1cccc(CNc2ncn[nH]2)c1OCc1ccc(F)cc1,i,1,3,3,-0.48
O=C(CSc1nnc(Cc2cccs2)n1C1CCCCC1)N1CCCc2ccccc21,i,-8,2,95*,0.33
Cc1cccc(NC(=S)NC2CC3CCCC(C2)N3Cc2cccs2)c1C (centres undefined),i,0,3,85*,0.26
COC(=O)CSC1=C(C#N)C(c2ccccc2F)CC(=O)N1 (centres undefined),i,6,x,x,-0.86
Cc1cc(C(=O)CSc2ccc(F)cc2)cc(C)c1OC(=S)N(C)C,i,x,1,24,-1.4
CC(NCc1ccc(OCc2ccc(Cl)cc2)cc1)C(O)c1ccccc1 (centres undefined),i,27,2,100*,0.63
